{"data": "Results of several laboratories", "target": "STE20-like serine/threonine-protein kinase (SLK, Homo sapiens, UniProt Q9H2G2)", "note": "Compare with care: the assays were run in different laboratories."}
{"Compound": "COc1cc(Nc2c(C#N)cnc3cc(OCCCN4CCN(C)CC4)c(OC)cc23)c(Cl)cc1Cl", "test": "cell-free assay", "setting": "0.5 µM", "quantity": "remaining signal", "result": "21.6%"}
{"Compound": "O=C(N1CCS(=O)(=O)CC1)N1C[C@H](c2ccc(OC(F)(F)F)cc2)C[C@H](c2nc(C3CC3)no2)C1", "test": "cell-free assay, competition with immobilised ligand", "setting": "1 µM", "quantity": "remaining binding", "result": "100%"}
{"Compound": "COc1cc(Cl)c(C(=O)N[C@@H](CN[C@H]2CC[C@@H](N)CC2)Cc2ccc(C#N)cc2)cc1-c1ccc(CN[C@H](C)c2ccc(C)cc2)o1", "test": "enzyme activity, inhibitor", "setting": "1 µM", "quantity": "remaining activity", "result": "95%"}
{"Compound": "Cc1ccc(Nc2nccc(N(C)c3ccc4c(C)n(C)nc4c3)n2)cc1S(N)(=O)=O", "test": "enzyme activity, inhibitor", "setting": "0.5 µM", "quantity": "remaining activity", "result": "84.9%"}
{"Compound": "CC1(C)NC(=O)c2[nH]c3c(Cl)c(Cl)ccc3c2C1C#N (stereo not shown)", "test": "thermal stability, DSF", "setting": "10 µM", "quantity": "ΔTm", "result": "-0.5 °C"}
{"Compound": "Nc1ncnc2occ(-c3ccc(NC(=O)Nc4cc(C(F)(F)F)ccc4F)cc3)c12", "test": "cell-free assay, inhibitor", "setting": "20 µM", "quantity": "remaining signal", "result": "0.05%"}
{"Compound": "CN1CCN(c2cnc3c(C4CCN(C(=O)c5ccc(OC(F)(F)F)cc5N)CC4)ncnc3c2)CC1", "test": "cell-free assay, competition with immobilised ligand", "setting": "1 µM", "quantity": "remaining binding", "result": "96%"}
{"Compound": "CCN1CCN(Cc2ccc(NC(=O)c3ccc(C)c(Oc4ccnc5[nH]ccc45)c3)cc2C(F)(F)F)CC1", "test": "target engagement in cells, inhibitor, chemoproteomics", "test system": "Huh-7", "setting": "10 µM", "quantity": "inhibition", "result": "-24.5%"}
{"Compound": "Cn1c2c(c3ccc(Cl)c(Cl)c31)C(C#N)C1(CCOCC1)NC2=O (stereo not shown)", "test": "thermal stability, DSF", "setting": "10 µM", "quantity": "ΔTm", "result": "-0.4 °C"}
{"Compound": "O=C1Nc2ccc(Cl)cc2C1=Cc1cc(Cl)c(O)c(Cl)c1", "test": "cell-free assay", "setting": "0.5 µM", "quantity": "remaining signal", "result": "95.3%"}
{"Compound": "Cn1c2c(c3ccc(Cl)c(Cl)c31)C(C#N)C(C)(C)NC2=O (stereo not shown)", "test": "thermal stability, DSF", "setting": "10 µM", "quantity": "ΔTm", "result": "-0.1 °C"}
{"Compound": "O=C(Nc1cnn(-c2csc(C(=O)NC3COC3)c2)c1)Nc1c(F)cccc1Cl", "test": "enzyme activity, inhibitor", "setting": "5 µM", "quantity": "remaining activity", "result": "95%"}
{"Compound": "CO[C@@H](C)c1c(Nc2ccc([C@H](N(C)C(=O)C3CCS(=O)(=O)CC3)C(F)(F)F)cc2)cnc2cc(Cl)nn12", "test": "cell-free assay, competition with immobilised ligand", "setting": "1 µM", "quantity": "remaining binding", "result": "81%"}
{"Compound": "Cc1ccc(NC(=O)c2ccc(CN3CCN(C)CC3)cc2)cc1Nc1nc(-c2cccnc2)cs1", "test": "cell-free assay", "setting": "0.5 µM", "quantity": "remaining signal", "result": "92.4%"}
{"Compound": "O=C1CCc2cc(Nc3cc(OC4CCOCC4)c([N+](=O)[O-])cc3Cl)ccc2N1", "test": "cell-free assay, competition with immobilised ligand", "setting": "1 µM", "quantity": "remaining binding", "result": "100%"}
{"Compound": "COc1cc2nccc(Oc3ccc(NC(=O)Nc4ccc(F)cc4F)c(F)c3)c2cc1OC", "test": "thermal stability, DSF", "setting": "10 µM", "quantity": "ΔTm", "result": "5 to 10 °C"}
{"Compound": "CC(C)(C)c1nc2c(s1)c1nc(N)ncc1c1ccc(NS(=O)(=O)c3c(F)cccc3F)c(F)c12", "test": "enzyme activity, inhibitor, radiometric", "setting": "1 µM", "quantity": "remaining activity", "result": "95%"}
{"Compound": "COc1cc(-c2cc(-c3ccc(N4CCNCC4)cc3)cnc2C)cc(OC)c1OC", "test": "enzyme activity, inhibitor", "setting": "0.1 µM", "quantity": "inhibition", "result": "12%"}
{"Compound": "CN1CC(Oc2cnc(C#N)cc2-c2ccn3nc(NC(=O)C4CC4)cc3c2)C1", "test": "enzyme activity, inhibitor", "setting": "1 µM", "quantity": "inhibition", "result": "7%"}
{"Compound": "O=C1NC(c2ccccn2)Sc2ccccc21 (stereo not shown)", "test": "cell-free assay, competition with immobilised ligand", "setting": "1 µM", "quantity": "remaining binding", "result": "76%"}
{"Compound": "Cn1c2c(Cl)c(Cl)ccc2c2cc[nH]c(=O)c21", "test": "thermal stability, DSF", "setting": "10 µM", "quantity": "ΔTm", "result": "0.2 °C"}
{"Compound": "Cc1c(C(=O)O)cc(-c2ccc(C3CCNCC3)cc2)c2ccc(-c3ccc(C(F)(F)F)cc3)cc12", "test": "binding, competition with immobilised ligand", "setting": "1 µM", "quantity": "remaining binding", "result": "100%"}
{"Compound": "CC(C)(O)[C@H]1CC[C@H](Nc2ccc3ncc(-c4cccc(C(F)(F)F)c4)n3n2)CC1", "test": "enzyme activity, inhibitor", "setting": "1 µM", "quantity": "remaining activity", "result": "71.5%"}
{"Compound": "CN1CCC2(CC1)NC(=O)c1c(c3ccc(Cl)c(Cl)c3n1C)C2C#N (racemic)", "test": "thermal stability, DSF", "setting": "10 µM", "quantity": "ΔTm", "result": "-0.5 °C"}
{"Compound": "Nc1cnc(N2CCc3cc(S(=O)(=O)Nc4c(F)cc(Cl)cc4F)cc(N4CCCC4=O)c32)nc1", "test": "cell-free assay, competition with immobilised ligand", "setting": "1 µM", "quantity": "remaining binding", "result": "100%"}
